Reference: ChEMBL document CHEMBL1138555, “N-acylated and N,N'-diacylated imidazolidine-2-thione derivatives and N,N'-diacylated tetrahydropyrimidine-2(1H)-thione analogues: synthesis and antiproliferative activity” (Eur J Med Chem, 2009)

Experiments:
HL-60(TB) = assay: Growth inhibition of human HL-60(TB) cells after 48 hrs by sulforhodamine B assay; assay type: functional; settings: HL-60, 48 h
Method in brief: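 NCI 60-cell-line screen protocol: cells exposed to compound at five 10-fold dilutions from 10^-4 to 10^-8 M for the last 48 h of a 72 h incubation. Sulforhodamine B protein assay estimated viability/growth. GI50 (50% growth inhibition) derived; where not reached or exceeded, reported as greater or less than the highest or lowest concentration tested.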

SNB-75 = assay: Growth inhibition of human SNB75 cells after 48 hrs by sulforhodamine B assay; assay type: functional; settings: SNB-75, 48 h
Method in brief: (§1)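 NCI in vitro panel screen. Compounds tested at five 10-fold dilutions, 10^-4 to 10^-8 M. Cells in 96-well plates were exposed for the last 48 h of a 72 h incubation. Viability/growth was read by sulforhodamine B protein assay. GI50 is the concentration giving 50% growth inhibition. Values beyond the tested range are reported as greater or less than the maximum or minimum concentration.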

A549 = assay: Growth inhibition of human A549 cells after 48 hrs by sulforhodamine B assay; assay type: functional; settings: A549, 48 h
Method in brief: (§2)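 NCI screen panel. Five 10-fold concentrations from 10^-4 to 10^-8 M. Exposure for the last 48 h of a 72 h incubation. Growth estimated by sulforhodamine B protein assay. GI50 is the concentration giving 50% growth inhibition. Where that level was not reached or was exceeded, the value is given as above or below the highest or lowest concentration tested.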

HCT-15 = assay: Growth inhibition of human HCT15 cells after 48 hrs by sulforhodamine B assay; assay type: functional; settings: HCT-15, 48 h; method in brief: as §2
OVCAR-8 = assay: Growth inhibition of human OVCAR8 cells after 48 hrs by sulforhodamine B assay; assay type: functional; settings: OVCAR-8, 48 h; method in brief: as §2
UO-31 = assay: Growth inhibition of human UO31 cells after 48 hrs by sulforhodamine B assay; assay type: functional; settings: UO-31, 48 h; method in brief: as §1
PC-3 = assay: Growth inhibition of human PC3 cells after 48 hrs by sulforhodamine B assay; assay type: functional; settings: PC-3, 48 h; method in brief: as §2
[1] = Growth inhibition of human […] cells after 48 hrs by sulforhodamine B assay; assay type: functional; method in brief: as §2
EKVX = assay: Growth inhibition of human EKVX cells after 48 hrs by sulforhodamine B assay; assay type: functional; method in brief: as §2
Malme-3M = assay: Growth inhibition of human MALME-3M cells after 48 hrs by sulforhodamine B assay; assay type: functional; method in brief: as §2
K562 = assay: Growth inhibition of human K562 cells after 48 hrs by sulforhodamine B assay; assay type: functional; settings: K562, 48 h; method in brief: as §2
IGROV-1 = assay: Growth inhibition of human IGROV1 cells after 48 hrs by sulforhodamine B assay; assay type: functional; settings: IGROV-1, 48 h; method in brief: as §2
NCI-H322M = assay: Growth inhibition of human NCI-H322M cells after 48 hrs by sulforhodamine B assay; assay type: functional; method in brief: as §2
BT-549 = assay: Growth inhibition of human BT549 cells after 48 hrs by sulforhodamine B assay; assay type: functional; settings: BT-549, 48 h; method in brief: as §2
SN12C = assay: Growth inhibition of human SN12C cells after 48 hrs by sulforhodamine B assay; assay type: functional; method in brief: as §1
MT4 = assay: Antiproliferative activity against human MT4 cells assessed as reduction of growth by MTT assay; assay type: functional, cell-based
Method in brief: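 MT-4 lymphoblastoid T cells (ATCC) in RPMI 1640 with 10% FCS, penicillin/streptomycin, checked for mycoplasma. 1 × 10⁴ mock-infected cells per well with serial dilutions from a 100 mM DMSO stock. Incubated 4 days at 37 °C, viable cells counted by MTT. IC50 versus untreated controls by linear regression. Mean of three separate experiments.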

SF-268 = assay: Growth inhibition of human SF268 cells after 48 hrs by sulforhodamine B assay; assay type: functional; settings: SF-268, 48 h; method in brief: as §2
COLO 205 = assay: Growth inhibition of human COLO205 cells after 48 hrs by sulforhodamine B assay; assay type: functional; settings: COLO 205, 48 h; method in brief: as §2
SR = assay: Growth inhibition of human SR cells after 48 hrs by sulforhodamine B assay; assay type: functional; method in brief: as §1
ACHN = assay: Growth inhibition of human ACHN cells after 48 hrs by sulforhodamine B assay; assay type: functional; method in brief: as §2
SNB-19 = assay: Growth inhibition of human SNB19 cells after 48 hrs by sulforhodamine B assay; assay type: functional; settings: SNB-19, 48 h; method in brief: as §1
CAKI-1 = assay: Growth inhibition of human Caki1 cells after 48 hrs by sulforhodamine B assay; assay type: functional; settings: CAKI-1, 48 h; method in brief: as §2
UACC-62 = assay: Growth inhibition of human UACC62 cells after 48 hrs by sulforhodamine B assay; assay type: functional; settings: UACC-62, 48 h; method in brief: as §1
KM12 = assay: Growth inhibition of human KM12 cells after 48 hrs by sulforhodamine B assay; assay type: functional; settings: KM12, 48 h; method in brief: as §2
T47D = assay: Growth inhibition of human T47D cells after 48 hrs by sulforhodamine B assay; assay type: functional; method in brief: as §1
HT-29 = assay: Growth inhibition of human HT-29 cells after 48 hrs by sulforhodamine B assay; assay type: functional; settings: HT-29, 48 h; method in brief: as §2
SK-MEL-5 = assay: Growth inhibition of human SK-MEL-5 cells after 48 hrs by sulforhodamine B assay; assay type: functional; settings: SK-MEL-5, 48 h; method in brief: as §2
NCI/ADR-RES = assay: Growth inhibition of human NCI/ADR-RES cells after 48 hrs by sulforhodamine B assay; assay type: functional; method in brief: as §2
SK-MEL-28 = assay: Growth inhibition of human SK-MEL-28 cells after 48 hrs by sulforhodamine B assay; assay type: functional; settings: SK-MEL-28, 48 h; method in brief: as §2
HOP-62 = assay: Growth inhibition of human HOP62 cells after 48 hrs by sulforhodamine B assay; assay type: functional; settings: HOP-62, 48 h; method in brief: as §2
SF-295 = assay: Growth inhibition of human SF295 cells after 48 hrs by sulforhodamine B assay; assay type: functional; settings: SF-295, 48 h; method in brief: as §2
SW-620 = assay: Growth inhibition of human SW620 cells after 48 hrs by sulforhodamine B assay; assay type: functional; settings: SW-620, 48 h; method in brief: as §1
MDA-MB-231 = assay: Growth inhibition of human MDA-MB-231 cells after 48 hrs by sulforhodamine B assay; assay type: functional; settings: MDA-MB-231, 48 h; method in brief: as §2
TK-10 = assay: Growth inhibition of human TK10 cells after 48 hrs by sulforhodamine B assay; assay type: functional; settings: TK-10, 48 h; method in brief: as §1
MDA-MB-435 = assay: Growth inhibition of human MDA-MB-435 cells after 48 hrs by sulforhodamine B assay; assay type: functional; settings: MDA-MB-435, 48 h; method in brief: as §2
SK-MEL-2 = assay: Growth inhibition of human SK-MEL-2 cells after 48 hrs by sulforhodamine B assay; assay type: functional; settings: SK-MEL-2, 48 h; method in brief: as §2
M14 = assay: Growth inhibition of human M14 cells after 48 hrs by sulforhodamine B assay; assay type: functional; settings: M14, 48 h; method in brief: as §2
SK-OV-3 = assay: Growth inhibition of human SKOV3 cells after 48 hrs by sulforhodamine B assay; assay type: functional; settings: SK-OV-3, 48 h; method in brief: as §2
MOLT-4 = assay: Growth inhibition of human MOLT4 cells after 48 hrs by sulforhodamine B assay; assay type: functional; settings: MOLT-4, 48 h; method in brief: as §2
RXF 393 = assay: Growth inhibition of human RXF393 cells after 48 hrs by sulforhodamine B assay; assay type: functional; settings: RXF 393, 48 h; method in brief: as §2
HCT-116 = assay: Growth inhibition of human HCT116 cells after 48 hrs by sulforhodamine B assay; assay type: functional; settings: HCT-116, 48 h; method in brief: as §2
NCI-H23 = assay: Growth inhibition of human NCI-H23 cells after 48 hrs by sulforhodamine B assay; assay type: functional; settings: NCI-H23, 48 h; method in brief: as §2
UACC-257 = assay: Growth inhibition of human UACC257 cells after 48 hrs by sulforhodamine B assay; assay type: functional; settings: UACC-257, 48 h; method in brief: as §1
OVCAR-4 = assay: Growth inhibition of human OVCAR4 cells after 48 hrs by sulforhodamine B assay; assay type: functional; settings: OVCAR-4, 48 h; method in brief: as §2
U-251 = assay: Growth inhibition of human U251 cells after 48 hrs by sulforhodamine B assay; assay type: functional; settings: U-251, 48 h; method in brief: as §1
NCI-H460 = assay: Growth inhibition of human NCI-H460 cells after 48 hrs by sulforhodamine B assay; assay type: functional; settings: NCI-H460, 48 h; method in brief: as §2
786-0 = assay: Growth inhibition of human 786-0 cells after 48 hrs by sulforhodamine B assay; assay type: functional; settings: 786-0, 48 h; method in brief: as §2
LOX IMVI = assay: Growth inhibition of human LOXIMVI cells after 48 hrs by sulforhodamine B assay; assay type: functional; method in brief: as §2
HOP-92 = assay: Growth inhibition of human HOP92 cells after 48 hrs by sulforhodamine B assay; assay type: functional; settings: HOP-92, 48 h; method in brief: as §2
OVCAR-3 = assay: Growth inhibition of human OVCAR-3 cells after 48 hrs by sulforhodamine B assay; assay type: functional; settings: OVCAR-3, 48 h; method in brief: as §2

## CC(=O)C(=CN1CCN(C(=O)c2ccco2)C1=S)C(C)=O
HL-60(TB)
  GI50: 5.8 µM
SNB-75
  GI50: 9 µM
A549
  GI50: 11.2 µM
HCT-15
  GI50: 2.2 µM
OVCAR-8
  GI50: 8.2 µM
UO-31
  GI50: 2.9 µM
PC-3
  GI50: 4.8 µM
[1]
  GI50: 2.7 µM
EKVX
  GI50: 11.2 µM
Malme-3M
  GI50: 20.7 µM
K562
  GI50: 38.4 µM
IGROV-1
  GI50: 3.6 µM
NCI-H322M
  GI50: 4.7 µM
BT-549
  GI50: 14 µM
SN12C
  GI50: 2.6 µM
MT4
  IC50: 4 µM
SF-268
  GI50: 2.6 µM
COLO 205
  GI50: 23.4 µM
SR
  GI50: 2.3 µM
ACHN
  GI50: 2.9 µM
SNB-19
  GI50: 30.1 µM
CAKI-1
  GI50: 5.2 µM
UACC-62
  GI50: 5.5 µM
KM12
  GI50: 2.8 µM
T47D
  GI50: 3.7 µM
HT-29
  GI50: 17.1 µM
SK-MEL-5
  GI50: 16.6 µM
NCI/ADR-RES
  GI50: 23.2 µM
SK-MEL-28
  GI50: 3.9 µM
HOP-62
  GI50: 22 µM
SF-295
  GI50: 21.7 µM
SW-620
  GI50: 14.6 µM
MDA-MB-231
  GI50: 2.6 µM
TK-10
  GI50: 4.2 µM
MDA-MB-435
  GI50: 12.6 µM
SK-MEL-2
  GI50: 3.3 µM
M14
  GI50: 4 µM
SK-OV-3
  GI50: 20 µM
MOLT-4
  GI50: 8.2 µM
RXF 393
  GI50: 1.8 µM
HCT-116
  GI50: 4.1 µM
NCI-H23
  GI50: 16.4 µM
UACC-257
  GI50: 2.5 µM
OVCAR-4
  GI50: 10.6 µM
U-251
  GI50: 4.8 µM
NCI-H460
  GI50: 1.5 µM
786-0
  GI50: 5.3 µM
LOX IMVI
  GI50: 2.1 µM
HOP-92
  GI50: 11.7 µM
OVCAR-3
  GI50: 11.4 µM
